Data published in ChEMBL document CHEMBL2439982, “Synthesis and study of antiproliferative, antitopoisomerase II, DNA-intercalating and DNA-damaging activities of arylnaphthalimides” (Bioorg Med Chem, 2013).
pIC50: −log10 of the molar value. The source made the active and inactive calls. The rule behind the calls is not given here.

Columns and labels:
[1] = biological target: T1, DNA topoisomerase 1 (Homo sapiens) (UniProt P11387); assay: Inhibition of DNA topoisomerase 1 (unknown origin)-mediated relaxation of supercoiled pBSKS plasmid DNA assessed as formation of nicked form of DNA at 1 00 uM after 30 mins by agarose gel electrophoresis in presence of ethidium bromide
T1 sequence (whole entry): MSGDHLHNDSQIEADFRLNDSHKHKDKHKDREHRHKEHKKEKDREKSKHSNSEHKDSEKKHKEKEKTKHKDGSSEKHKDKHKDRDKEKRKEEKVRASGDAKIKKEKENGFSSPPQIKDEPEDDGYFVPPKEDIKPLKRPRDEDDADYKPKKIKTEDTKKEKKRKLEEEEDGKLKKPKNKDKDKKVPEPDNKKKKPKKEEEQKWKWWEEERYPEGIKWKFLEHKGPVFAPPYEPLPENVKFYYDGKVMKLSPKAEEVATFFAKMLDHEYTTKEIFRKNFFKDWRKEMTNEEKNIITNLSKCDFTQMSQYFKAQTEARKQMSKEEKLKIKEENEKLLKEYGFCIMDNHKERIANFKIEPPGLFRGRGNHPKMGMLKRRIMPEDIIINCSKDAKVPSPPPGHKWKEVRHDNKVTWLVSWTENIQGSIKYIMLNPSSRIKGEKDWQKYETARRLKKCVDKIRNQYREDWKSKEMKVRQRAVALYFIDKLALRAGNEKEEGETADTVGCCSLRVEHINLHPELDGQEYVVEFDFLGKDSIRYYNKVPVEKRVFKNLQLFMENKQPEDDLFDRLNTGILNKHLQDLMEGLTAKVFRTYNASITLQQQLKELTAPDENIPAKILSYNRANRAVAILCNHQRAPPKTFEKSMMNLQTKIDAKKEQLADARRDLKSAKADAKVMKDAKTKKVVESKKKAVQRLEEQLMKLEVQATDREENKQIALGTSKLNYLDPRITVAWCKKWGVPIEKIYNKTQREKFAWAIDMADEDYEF

[2] = biological target: DNA topoisomerase 2-alpha (Homo sapiens) (UniProt P11388); assay: Inhibition of human DNA topoisomerase 2alpha-mediated DNA cleavage assessed as decrease in relaxation of supercoiled pRYG plasmid at 100 uM after 30 mins by agarose gel electrophoresis
Chain of DNA topoisomerase 2-alpha (Homo sapiens) (P11388 whole entry): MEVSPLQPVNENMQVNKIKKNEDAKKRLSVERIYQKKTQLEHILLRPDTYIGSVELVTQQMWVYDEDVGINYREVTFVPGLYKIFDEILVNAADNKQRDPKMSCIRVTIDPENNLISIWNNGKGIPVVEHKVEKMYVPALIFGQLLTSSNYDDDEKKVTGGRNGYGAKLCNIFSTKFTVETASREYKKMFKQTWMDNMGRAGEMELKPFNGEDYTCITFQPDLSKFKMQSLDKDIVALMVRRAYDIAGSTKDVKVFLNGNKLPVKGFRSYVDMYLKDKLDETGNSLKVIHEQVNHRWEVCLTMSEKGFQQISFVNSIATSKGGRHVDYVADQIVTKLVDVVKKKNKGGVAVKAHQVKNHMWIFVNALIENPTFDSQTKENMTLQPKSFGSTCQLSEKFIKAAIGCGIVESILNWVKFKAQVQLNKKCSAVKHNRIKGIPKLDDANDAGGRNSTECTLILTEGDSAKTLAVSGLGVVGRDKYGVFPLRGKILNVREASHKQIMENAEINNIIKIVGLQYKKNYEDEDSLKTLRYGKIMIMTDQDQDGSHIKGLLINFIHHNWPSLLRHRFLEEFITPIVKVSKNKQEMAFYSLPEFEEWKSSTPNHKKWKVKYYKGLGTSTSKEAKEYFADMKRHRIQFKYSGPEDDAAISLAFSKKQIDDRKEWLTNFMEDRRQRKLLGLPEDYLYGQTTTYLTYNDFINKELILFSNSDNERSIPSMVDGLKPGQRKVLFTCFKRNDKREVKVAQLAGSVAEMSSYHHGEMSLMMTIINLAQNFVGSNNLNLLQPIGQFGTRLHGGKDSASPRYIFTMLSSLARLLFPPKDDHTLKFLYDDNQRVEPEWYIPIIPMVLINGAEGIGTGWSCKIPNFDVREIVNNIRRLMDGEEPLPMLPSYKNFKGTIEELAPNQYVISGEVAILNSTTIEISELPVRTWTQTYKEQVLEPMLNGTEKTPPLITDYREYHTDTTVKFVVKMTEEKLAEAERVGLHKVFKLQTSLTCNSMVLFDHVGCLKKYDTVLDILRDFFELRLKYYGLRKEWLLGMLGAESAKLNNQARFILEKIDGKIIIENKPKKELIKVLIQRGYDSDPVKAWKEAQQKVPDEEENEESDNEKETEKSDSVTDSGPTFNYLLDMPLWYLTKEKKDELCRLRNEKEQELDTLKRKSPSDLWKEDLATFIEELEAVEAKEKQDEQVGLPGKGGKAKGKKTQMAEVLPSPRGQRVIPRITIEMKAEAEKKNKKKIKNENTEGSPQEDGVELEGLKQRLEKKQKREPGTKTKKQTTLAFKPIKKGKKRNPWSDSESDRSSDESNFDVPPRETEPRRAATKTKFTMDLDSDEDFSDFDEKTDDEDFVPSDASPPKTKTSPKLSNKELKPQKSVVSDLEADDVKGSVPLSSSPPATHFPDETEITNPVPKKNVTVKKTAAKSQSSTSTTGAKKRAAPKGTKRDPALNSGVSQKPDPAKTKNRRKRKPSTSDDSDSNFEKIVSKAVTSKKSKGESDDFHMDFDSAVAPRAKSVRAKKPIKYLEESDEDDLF
In short: (§1)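 Human Topo IIα, 1–2 units, with 250 ng supercoiled pRYG and 1 mM ATP in 5 mM Tris-HCl pH 7.5, 12.5 mM NaCl, 1 mM MgCl2, 0.5 mM DTT, 10 µg/mL albumin. Compound added in DMSO, 1% final. Incubated 37 °C for 30 min, stopped with SDS/EDTA, proteinase K digestion. 1% agarose in TBE without ethidium bromide, stained afterwards. Inhibition scored at 100, 60 and 30 µM.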

SK-BR-3 = assay: Antiproliferative activity against human SKBR3 cells after 48 hrs by MTT assay; assay type: functional, cell-based; conditions: SK-BR-3, 48 h
In short: (§2)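 Cells seeded at 10,000 per well; compound or vehicle (0.1% DMSO final) added 24 h after plating and left 48 h. MTT added at 0.5 mg/mL final for 3 h at 37 °C, formazan dissolved in SDS–HCl (20% SDS, 0.02 M HCl), absorbance at 570 nm. IC50 by non-linear regression; mean SD, n = 3.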

MCF7 = assay: Antiproliferative activity against human MCF7 cells after 48 hrs by MTT assay; assay type: functional, cell-based; conditions: MCF7, 48 h; in short: as §2
[3] = biological target: DNA topoisomerase 2-alpha (Homo sapiens) (UniProt P11388); assay: Inhibition of human DNA topoisomerase 2alpha-mediated DNA cleavage assessed as decrease in relaxation of supercoiled pRYG plasmid at 60 uM after 30 mins by agarose gel electrophoresis; in short: as §1
HEL = assay: Antiproliferative activity against human HEL cells after 48 hrs by MTT assay; assay type: functional, cell-based; in short: as §2
Saccharomyces cerevisiae [4] = assay: Growth inhibition of Saccharomyces cerevisiae FM588 expressing wild type rad52 gene at 1 to 100 uM after 24 hrs by spectrophotometry; assay type: functional, organism-based
[5] = biological target: DNA topoisomerase 2-alpha (Homo sapiens) (UniProt P11388); assay: Inhibition of human DNA topoisomerase 2alpha-mediated relaxation of supercoiled pRYG plasmid DNA assessed as formation of linearized DNA at 100 uM after 30 mins by agarose gel electrophoresis relative to vehicle-treated control in presence of ethidium bromide
In short: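 Cleavage-complex assay set up as the Topo IIα relaxation reaction, but with 10 units of hTopoIIα added 1–3 min before 100 µM compound in 1% DMSO. Etoposide as positive control. Electrophoresis in TAE containing 0.5 µg/mL ethidium bromide to resolve the linearized intermediate.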

Saccharomyces cerevisiae [6] = assay: Induction of DNA repair in Saccharomyces cerevisiae W3749-14C harboring Rad52-YFP assessed as increase in Rad52 foci formation at 100 uM after 3 hrs; assay type: functional, organism-based
In short: (§3)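 RAD52-YFP yeast (W3749-14C) growing asynchronously treated 3 h at 25 °C with 100 µM compound in 1% DMSO; DMSO and phleomycin 25 µg/mL as controls. Cells micrographed. Mononucleated budded cells with bud over two-thirds mother size scored as G2-arrested. Foci per cell = total YFP foci / total cells.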

Saccharomyces cerevisiae [7] = assay: Cell cycle arrest in Saccharomyces cerevisiae W3749-14C harboring RAD52-YFP assessed as accumulation at G2 Phase at 100 uM after 3 hrs; assay type: functional, organism-based; in short: as §3
[8] = biological target: T1, DNA topoisomerase 1 (Homo sapiens); assay: Inhibition of DNA topoisomerase 1 (unknown origin)-mediated DNA cleavage assessed as decrease in relaxation of supercoiled pBSKS plasmid at 1 00 uM after 30 mins by agarose gel electrophoresis
[9] = biological target: T2, Type II restriction enzyme XhoI (Xanthomonas vasicola) (UniProt Q9KVZ7); assay: Inhibition of Xanthomonas vasicola Xho1 assessed as inhibition of endonucleolytic cleavage of pBSKS plasmid DNA at 100 uM by agarose gel electrophoresis
T2 sequence (whole entry): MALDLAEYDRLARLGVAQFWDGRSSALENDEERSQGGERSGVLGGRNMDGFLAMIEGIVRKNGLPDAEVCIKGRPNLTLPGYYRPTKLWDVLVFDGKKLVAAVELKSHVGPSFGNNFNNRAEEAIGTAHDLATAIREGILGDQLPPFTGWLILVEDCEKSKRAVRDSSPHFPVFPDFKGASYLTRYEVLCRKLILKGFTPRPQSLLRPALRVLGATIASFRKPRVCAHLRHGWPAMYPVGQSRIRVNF
In short: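 XhoI digestion of pBSKS plasmid, which carries a single XhoI site, run like the Topo I reaction with compounds at 100 µM in 1% DMSO. Actinomycin D as intercalator control. Agarose gel separates supercoiled, nicked intermediate and linear product.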

Saccharomyces cerevisiae [10] = assay: Growth inhibition of isogenic rad52-deficient Saccharomyces cerevisiae FM588 at 1 to 100 uM after 24 hrs by spectrophotometry; assay type: functional, organism-based
[11] = biological target: DNA topoisomerase 2-alpha (Homo sapiens) (UniProt P11388); assay: Inhibition of human DNA topoisomerase 2alpha-mediated DNA cleavage assessed as decrease in relaxation of supercoiled pRYG plasmid at 30 uM after 30 mins by agarose gel electrophoresis; in short: as §1

SMILES	inhibition [1]	inhibition [2]	pIC50 (SK-BR-3)	pIC50 (MCF7)	inhibition [3]	pIC50 (HEL)	growth inhibition (GI) (Saccharomyces cerevisiae [4])	inhibition [5]	Activity (Saccharomyces cerevisiae [6])	Activity (Saccharomyces cerevisiae [7])	inhibition [8]	inhibition [9]	growth inhibition (GI) (Saccharomyces cerevisiae [10])	inhibition [11]
COc1ccccc1-c1ccc2cccc3c2c1C(=O)N(CCN(C)C)C3=O	inactive	inactive	4.62	4.62										
CN(C)CCN1C(=O)c2cccc3cc(-c4cccc(C(F)(F)F)c4)cc(c23)C1=O			5.92		Active	5.80	Active	Active	Active	Active				
COc1cccc(-c2ccc3c4c(cccc24)C(=O)N(CCN(C)C)C3=O)c1	inactive	Active	< 4.52	< 4.52							Active			
COc1cccc(-c2cc3c4c(cccc4c2)C(=O)N(CCN(C)C)C3=O)c1	inactive		6.52	6.30	Active	5.57	Active	Active	Active	Active	Active	Active		
CN(C)CCN1C(=O)c2cccc3cc(-c4cccc(N)c4)cc(c23)C1=O		inactive	4.85			4.87		Active					Active	
CN(C)CCN1C(=O)c2cccc3cc(N)cc(c23)C1=O [AMONAFIDE]			5.13		Active	5.47	inactive	Active					Active	
COc1ccc(-c2ccc3cccc4c3c2C(=O)N(CCN(C)C)C4=O)cc1	inactive	inactive	< 4.52	< 4.52									inactive	
COc1ccccc1-c1cc2c3c(cccc3c1)C(=O)N(CCN(C)C)C2=O	inactive	Active	4.92	4.59										
CN(C)CCN1C(=O)c2cccc3cc(-c4cccc(O)c4)cc(c23)C1=O		Active	5.36			5.15		Active					Active	
COc1ccccc1-c1ccc2c3c(cccc13)C(=O)N(CCN(C)C)C2=O	inactive	inactive	< 4.52	< 4.52									inactive	
COc1ccc(-c2ccc3c4c(cccc24)C(=O)N(CCN(C)C)C3=O)cc1	inactive		4.56	< 4.52	Active						Active			
COc1cccc(-c2ccc3cccc4c3c2C(=O)N(CCN(C)C)C4=O)c1			< 4.52	< 4.52										
CN(C)CCN1C(=O)c2cccc3cc(-c4ccccc4)cc(c23)C1=O			6.10			5.22	Active	Active	Active	Active				Active
CN(C)CCN1C(=O)c2cccc3cc(-c4cccc([N+](=O)[O-])c4)cc(c23)C1=O			5.92			6.22	Active	Active	Active	Active				Active
COc1ccc(-c2cc3c4c(cccc4c2)C(=O)N(CCN(C)C)C3=O)cc1	inactive	Active	5.82	5.12									Active	
